According to article PMC6137948 (Drug Design, Development and Therapy, 2018):
Entries after “also recorded” stand apart in the source; their conditions may differ.

How the values were obtained:
S. epidermidis 533 = assay: MIC, broth micro-dilution, pre-screening panel; format: cell-based, Staphylococcus epidermidis; conditions: Mueller Hinton broth
S. haemolyticus 602 = assay: MIC, broth micro-dilution, pre-screening panel; format: cell-based, Staphylococcus haemolyticus; conditions: Mueller Hinton broth
[1] = system: vancomycin-intermediate resistant Staphylococcus aureus (VISA); assay: MIC, pre-screening panel, summary for VISA strains; format: cell-based; conditions: summary of Table 1, S. aureus 3797 and 3798
VISA = conditions: Introduction; cited from earlier work
S. aureus 3797 (VISA) = assay: MIC, broth micro-dilution, pre-screening panel; format: cell-based, Staphylococcus aureus; conditions: S. aureus 3797 (VISA HIP-5836), Mueller Hinton broth
[2] = system: non-immune activation of histamine release (inflammatory reaction to concanavalin A); assay: Pseudoallergic inflammatory reaction on concanavalin A; format: in vivo; conditions: male CBA mice; single IV dose of MTD
VRE = conditions: Introduction; cited from earlier work
CBA mice = assay: Acute toxicity in mice; conditions: for MTD (LD10): CBA mice, single bolus IV injection in 5% glucose, Litchfield and Wilcoxon; for ratio between therapeutic (ED50) and toxic doses (MTD): ED50 in sepsis model / MTD in mice
E. faecium 568 = assay: MIC, broth micro-dilution, pre-screening panel; format: cell-based, Enterococcus faecium; conditions: E. faecium 568 (VSE), Mueller Hinton broth
E. faecalis 559 = assay: MIC, broth micro-dilution, pre-screening panel; format: cell-based, Enterococcus faecalis; conditions: E. faecalis 559 (VSE), Mueller Hinton broth
S. aureus 3798 (VISA) = assay: MIC, broth micro-dilution, pre-screening panel; format: cell-based, Staphylococcus aureus; conditions: S. aureus 3798 (VISA HIP-5827), Mueller Hinton broth
S. aureus (MRSA, n=255) = assay: Antimicrobial susceptibility testing of clinical isolates; format: cell-based, Staphylococcus aureus
How it was run: (§1)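 Non-duplicate clinical isolates from hospitalised adults and children with community or nosocomial infections (skin/soft tissue, respiratory tract, bone, joint, urinary tract, abdominal). Tested per EUCAST recommendations by broth microdilution in Mueller Hinton broth following NCCLS procedures.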

E. faecalis (n=122) = assay: as above; format: cell-based, Enterococcus faecalis
How it was run: as §1

S. aureus (strain 10) = assay: Mouse model of staphylococcal sepsis; format: in vivo; conditions: staphylococcal sepsis in mice, IV
How it was run: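 Female SHK mice (22–25 g), quarantined 2 weeks, infected IV with mouse-adapted S. aureus strain 10 at lethal dose (LD100 3 × 10^8 CFU/mouse). Thirty minutes later, test compound given IV in 5% glucose at 6 doses (0.25–4.5 mg/kg); comparator glycopeptides at 2.5–7.5 and 0.5–5.0 mg/kg. Untreated infected controls included. Mortality recorded daily for 10 days. ED50 by Barents frequency-accumulation method; ratios from ED50 values.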

[3] = system: genera Staphylococcus and Enterococcus; assay: Antimicrobial susceptibility testing, panel of 676 isolates, summary; format: cell-based; conditions: for MIC90 for the genera Staphylococcus and Enterococcus: panel of 676 isolates, except for E. faecium
E. faecium (n=75) = assay: Antimicrobial susceptibility testing of clinical isolates; format: cell-based, Enterococcus faecium; conditions: for MIC 50% (MIC50) / MIC 90% (MIC90): E. faecium n=75
[4] = system: Coagulase-negative Staphylococcus (n=45); assay: Antimicrobial susceptibility testing of clinical isolates; format: cell-based
How it was run: as §1

S. aureus (MSSA, n=179) = assay: as above; format: cell-based, Staphylococcus aureus
How it was run: as §1

[5] = system: panel of clinical isolates of Gram-positive microorganisms; assay: MIC, pre-screening panel, summary for all tested strains; format: cell-based; conditions: text summary of Table 1, all strains of the pre-screening panel
[6] = VRE isolates of the E. faecium collection

Substance | MIC (S. epidermidis 533) | MIC (S. haemolyticus 602) | MICs against VISA strains [1] | MIC (S. aureus 3797 (VISA)) | pseudoallergic inflammatory reaction on concanavalin A, in words [2] | activity against VRE, in words (VRE) | MTD (LD10) (CBA mice) | MIC (E. faecium 568) | MIC (E. faecalis 559) | MIC (S. aureus 3798 (VISA)) | MIC 50% (MIC50) (S. aureus (MRSA, n=255)) | MIC 90% (MIC90) (S. aureus (MRSA, n=255)) | ratio between therapeutic (ED50) and toxic doses (MTD) (CBA mice; IV) | MIC 50% (MIC50) (E. faecalis (n=122)) | MIC 90% (MIC90) (E. faecalis (n=122)) | MIC90 for the genera Staphylococcus and Enterococcus [3] | MIC 50% (MIC50) (E. faecium (n=75)) | MIC 90% (MIC90) (E. faecium (n=75)) | MIC 50% (MIC50) [4] | MIC 90% (MIC90) [4] | other results
Eremomycin [compound 2, reference compound] | 0.25 µg/mL | 0.25 µg/mL | 4 to 8 mg/L | 4 µg/mL | statistically significant elevations of Me with respect to Mc | inactive | 877.9 mg/kg | 0.5 µg/mL | 0.5 µg/mL | 4 µg/mL | – | – | – | – | – | – | – | – | – | – | MIC against VISA (VISA): 8 µg/mL; acute toxicity, fold lower than that of 1 (CBA mice; by LD50, CBA mice, IV): ~3 fold
Eremomycin piperidide [compound 6] | 0.13 µg/mL | – | 0.5 to 2 mg/L | 0.5 µg/mL | – | – | – | 0.5 µg/mL | – | 2 µg/mL | – | – | – | – | – | – | – | – | – | – | –
Eremomycin pyrrolidide [compound 5] | 0.25 µg/mL | 0.25 µg/mL | 0.5 to 2 mg/L | 1 µg/mL | did not induce pseudoallergic inflammatory reaction; also recorded: non-significant difference; also recorded: no histamine release activity | – | 119.7 mg/kg | 0.13 µg/mL | 0.25 µg/mL | 1 µg/mL | 0.25 µg/mL | 0.5 µg/mL | 1/150 | 0.25 µg/mL | 0.5 µg/mL | 0.5 µg/mL | 0.125 µg/mL | 4 µg/mL | 0.25 µg/mL | 0.5 µg/mL | MICs against VISA strains ([1]; listed as eremomycin pyrrolidide (5)): 1 mg/L; acute toxicity, fold higher (CBA mice; by LD50 compared with 1, CBA mice, IV): about 2 fold; therapeutically efficient dose, fold smaller than MTD (CBA mice; mice, IV): 150 fold; ED50 times lower than that for 1 (S. aureus (strain 10)): 5 times; ED50 times lower than that for 2 (S. aureus (strain 10)): 2.5 times; potency exceeding that of vancomycin (1) ([3]; S. aureus, coagulase-negative Staphylococcus and Enterococcus strains): 2–4 dilutions; susceptibility of vancomycin-resistant E. faecium (VRE) strains, in words (E. faecium (n=75); [6]): susceptible; MIC 50% (MIC50) (S. aureus (MSSA, n=179)): 0.5 µg/mL; MIC 90% (MIC90) (S. aureus (MSSA, n=179)): 0.5 µg/mL
Vancomycin [compound 1, reference compound] | 2 µg/mL | 2 µg/mL | 4 to 8 mg/L | 8 µg/mL | statistically significant elevations of Me with respect to Mc | inactive | 360 mg/kg | 2 µg/mL | 2 µg/mL | 8 µg/mL | 1 µg/mL | 2 µg/mL | 1/90 | 1 µg/mL | 2 µg/mL | 1 to 2 µg/mL | 1 µg/mL | 2 µg/mL | 2 µg/mL | 2 µg/mL | MIC for VISA isolates (VISA): ≥ 8 µg/mL; MIC for strains of vancomycin-resistant E. faecium (VRE) (E. faecium (n=75); [6]): > 64 µg/mL; number of resistant strains of E. faecium (VRE) (E. faecium (n=75); strains with MIC =64 mg/L (b1) / MIC >64 mg/L, number (% of strains)): 7 (8%); MIC 50% (MIC50) (S. aureus (MSSA, n=179)): 1 µg/mL; MIC 90% (MIC90) (S. aureus (MSSA, n=179)): 1 µg/mL
Vancomycin piperidide [compound 4] | 0.5 µg/mL | – | 0.5 to 2 mg/L | 1 µg/mL | – | – | – | 0.5 µg/mL | – | 1 µg/mL | – | – | – | – | – | – | – | – | – | – | MICs against the tested strains [5]: 0.5 to 8 mg/L
Vancomycin pyrrolidide [compound 3] | 0.5 µg/mL | 0.5 µg/mL | – | 4 µg/mL | – | – | – | 1 µg/mL | 2 µg/mL | 8 µg/mL | – | – | – | – | – | – | – | – | – | – | MICs against the tested strains [5]: 0.5 to 8 mg/L
